Reference: ChEMBL document CHEMBL4316620, “Dihydropyrrolones as bacterial quorum sensing inhibitors” (Bioorg Med Chem Lett, 2019)
The source made the active and inactive calls. The calls are words filed in the database; no cut-off is given here.

System: Pseudomonas aeruginosa
Test: Inhibition of biofilm formation in Pseudomonas aeruginosa PAO1 at 62.5 uM incubated for 6 hrs by crystal violet staining based method
Assay type: functional
Settings: PAO1, 6 h
Summary of the method: (§1)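 P. aeruginosa PA01 biofilm. Cultures grown with or without test compound for 6 h. Biofilm biomass quantified by crystal violet staining (OD550). % inhibition calculated relative to DMSO control.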

SMILES | inhibition at 62.5 µM [%]
C=C1C(c2ccc(Br)cc2)=CC(=O)N1c1ccsc1 | 47

System: not listed separately
Test: Inhibition of quorum sensing system in Pseudomonas aeruginosa MH602 PlasB::gfp at 250 uM incubated for 15 hrs by GFP reporter gene assay
Settings: not given
Summary of the method: (§2)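 Reporter strain P. aeruginosa PlasB::gfp (PAMH602) makes its own AHL; lasB promoter drives GFP-ASV. Cultures incubated with compound over 250–31.25 µM at 37 °C for 15 h, then GFP fluorescence read at 535 nm. QSI expressed as % relative to untreated PAMH602 negative control. Furanone positive control.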

inhibition [%] | SMILES
52.4 | C=C1C(c2ccc(Br)cc2)=CC(=O)N1c1ccc(Cl)cc1
59.1 | C=C1C(c2ccccc2F)=CC(=O)N1c1cccc(C)c1
54.3 | C=C1C(c2ccc(Br)cc2)=CC(=O)N1c1ccc(Br)cc1
67.9 | O=C1C=C(c2ccccc2F)CN1
64.4 | C=C1C(c2ccccc2F)=CC(=O)N1c1cccc(Cl)c1
65.9 | O=C1C=C(c2ccc(Br)cc2)CN1
73.3 | C=C1C(c2ccc(Br)cc2)=CC(=O)N1c1ccc(OC)cc1
67.9 | C=C1NC(=O)C=C1c1ccc(CC)cc1
74.4 | C=C1NC(=O)C=C1c1ccc(OC)cc1
82.3 | C=C1NC(=O)C=C1c1ccc(Br)cc1
86 | C=C1C(c2ccc(Br)cc2)=CC(=O)N1c1ccsc1

System: not listed separately
Test: Inhibition of quorum sensing system in Pseudomonas aeruginosa MH602 PlasB::gfp at 125 uM incubated for 15 hrs by GFP reporter gene assay
Settings: not given
Summary of the method: as §2

inhibition [%] | SMILES
50.3 | C=C1C(c2ccc(Br)cc2)=CC(=O)N1c1ccc(Cl)cc1
39.7 | C=C1C(c2ccccc2F)=CC(=O)N1c1cccc(C)c1
50.5 | C=C1C(c2ccc(Br)cc2)=CC(=O)N1c1ccc(Br)cc1
48.8 | O=C1C=C(c2ccccc2F)CN1
57.3 | C=C1C(c2ccccc2F)=CC(=O)N1c1cccc(Cl)c1
42.8 | O=C1C=C(c2ccc(Br)cc2)CN1
61.8 | C=C1C(c2ccc(Br)cc2)=CC(=O)N1c1ccc(OC)cc1
59.6 | C=C1NC(=O)C=C1c1ccc(CC)cc1
62.7 | C=C1NC(=O)C=C1c1ccc(OC)cc1
75.2 | C=C1NC(=O)C=C1c1ccc(Br)cc1
75 | C=C1C(c2ccc(Br)cc2)=CC(=O)N1c1ccsc1

System: not listed separately
Test: Inhibition of quorum sensing system in Pseudomonas aeruginosa MH602 PlasB::gfp at 62.5 uM incubated for 15 hrs by GFP reporter gene assay
Settings: not given
Summary of the method: as §2

inhibition [%] | SMILES
44.9 | C=C1C(c2ccc(Br)cc2)=CC(=O)N1c1ccc(Cl)cc1
25.5 | C=C1C(c2ccccc2F)=CC(=O)N1c1cccc(C)c1
40.4 | C=C1C(c2ccc(Br)cc2)=CC(=O)N1c1ccc(Br)cc1
30.5 | O=C1C=C(c2ccccc2F)CN1
49.6 | C=C1C(c2ccccc2F)=CC(=O)N1c1cccc(Cl)c1
25 | O=C1C=C(c2ccc(Br)cc2)CN1
32.1 | C=C1C(c2ccc(Br)cc2)=CC(=O)N1c1ccc(OC)cc1
35.1 | C=C1NC(=O)C=C1c1ccc(CC)cc1
44.5 | C=C1NC(=O)C=C1c1ccc(OC)cc1
66.9 | C=C1NC(=O)C=C1c1ccc(Br)cc1
59.9 | C=C1C(c2ccc(Br)cc2)=CC(=O)N1c1ccsc1

System: not listed separately
Test: Inhibition of quorum sensing system in Pseudomonas aeruginosa MH602 PlasB::gfp at 31.25 uM incubated for 15 hrs by GFP reporter gene assay
Settings: not given
Summary of the method: as §2

inhibition [%] | SMILES
7.39 | C=C1C(c2ccc(Br)cc2)=CC(=O)N1c1ccc(Cl)cc1
25.3 | C=C1C(c2ccccc2F)=CC(=O)N1c1cccc(C)c1
8.81 | C=C1C(c2ccc(Br)cc2)=CC(=O)N1c1ccc(Br)cc1
24.4 | O=C1C=C(c2ccccc2F)CN1
38.7 | C=C1C(c2ccccc2F)=CC(=O)N1c1cccc(Cl)c1
21.9 | O=C1C=C(c2ccc(Br)cc2)CN1
14.4 | C=C1C(c2ccc(Br)cc2)=CC(=O)N1c1ccc(OC)cc1
32.5 | C=C1NC(=O)C=C1c1ccc(CC)cc1
37 | C=C1NC(=O)C=C1c1ccc(OC)cc1
63.1 | C=C1NC(=O)C=C1c1ccc(Br)cc1
49.9 | C=C1C(c2ccc(Br)cc2)=CC(=O)N1c1ccsc1

System: Pseudomonas aeruginosa
Test: Toxicity in Pseudomonas aeruginosa MH602 PlasB::gfp assessed as inhibition of bacterial growth at 250 uM incubated for 15 hrs by spectrophotometry
Assay type: organism-based
Settings: MH602, 15 h, read-out: GI

SMILES | inhibition at 250 µM [%]
C=C1C(c2ccc(Br)cc2)=CC(=O)N1c1ccc(Cl)cc1 | ≤ 15
C=C1C(c2ccccc2F)=CC(=O)N1c1cccc(C)c1 | ≤ 15
C=C1C(c2ccc(Br)cc2)=CC(=O)N1c1ccc(Br)cc1 | ≤ 15
O=C1C=C(c2ccccc2F)CN1 | ≤ 15
C=C1C(c2ccccc2F)=CC(=O)N1c1cccc(Cl)c1 | ≤ 15
O=C1C=C(c2ccc(Br)cc2)CN1 | ≤ 15
C=C1C(c2ccc(Br)cc2)=CC(=O)N1c1ccc(OC)cc1 | ≤ 15
C=C1NC(=O)C=C1c1ccc(CC)cc1 | ≤ 15
C=C1NC(=O)C=C1c1ccc(OC)cc1 | 15 to 30
C=C1NC(=O)C=C1c1ccc(Br)cc1 | 15 to 30
C=C1C(c2ccc(Br)cc2)=CC(=O)N1c1ccsc1 | > 30

System: Pseudomonas aeruginosa
Test: Toxicity in Pseudomonas aeruginosa MH602 PlasB::gfp assessed as inhibition of bacterial growth at 125 uM incubated for 15 hrs by spectrophotometry
Assay type: organism-based
Settings: MH602, 15 h, read-out: GI

SMILES | inhibition at 125 µM [%]
C=C1C(c2ccc(Br)cc2)=CC(=O)N1c1ccc(Cl)cc1 | ≤ 15
C=C1C(c2ccccc2F)=CC(=O)N1c1cccc(C)c1 | ≤ 15
C=C1C(c2ccc(Br)cc2)=CC(=O)N1c1ccc(Br)cc1 | ≤ 15
O=C1C=C(c2ccccc2F)CN1 | ≤ 15
C=C1C(c2ccccc2F)=CC(=O)N1c1cccc(Cl)c1 | ≤ 15
O=C1C=C(c2ccc(Br)cc2)CN1 | ≤ 15
C=C1C(c2ccc(Br)cc2)=CC(=O)N1c1ccc(OC)cc1 | ≤ 15
C=C1NC(=O)C=C1c1ccc(CC)cc1 | ≤ 15
C=C1NC(=O)C=C1c1ccc(OC)cc1 | ≤ 15
C=C1NC(=O)C=C1c1ccc(Br)cc1 | ≤ 15
C=C1C(c2ccc(Br)cc2)=CC(=O)N1c1ccsc1 | 15 to 30

System: Pseudomonas aeruginosa
Test: Toxicity in Pseudomonas aeruginosa MH602 PlasB::gfp assessed as inhibition of bacterial growth at 62.5 uM incubated for 15 hrs by spectrophotometry
Assay type: organism-based
Settings: MH602, 15 h, read-out: GI

SMILES | inhibition at 62.5 µM [%]
C=C1C(c2ccc(Br)cc2)=CC(=O)N1c1ccc(Cl)cc1 | ≤ 15
C=C1C(c2ccccc2F)=CC(=O)N1c1cccc(C)c1 | ≤ 15
C=C1C(c2ccc(Br)cc2)=CC(=O)N1c1ccc(Br)cc1 | ≤ 15
O=C1C=C(c2ccccc2F)CN1 | ≤ 15
C=C1C(c2ccccc2F)=CC(=O)N1c1cccc(Cl)c1 | ≤ 15
O=C1C=C(c2ccc(Br)cc2)CN1 | ≤ 15
C=C1C(c2ccc(Br)cc2)=CC(=O)N1c1ccc(OC)cc1 | ≤ 15
C=C1NC(=O)C=C1c1ccc(CC)cc1 | ≤ 15
C=C1NC(=O)C=C1c1ccc(OC)cc1 | ≤ 15
C=C1NC(=O)C=C1c1ccc(Br)cc1 | ≤ 15
C=C1C(c2ccc(Br)cc2)=CC(=O)N1c1ccsc1 | ≤ 15

System: Pseudomonas aeruginosa
Test: Toxicity in Pseudomonas aeruginosa MH602 PlasB::gfp assessed as inhibition of bacterial growth at 31.25 uM incubated for 15 hrs by spectrophotometry
Assay type: organism-based
Settings: MH602, 15 h, read-out: GI

SMILES | inhibition at 31.25 µM [%]
C=C1C(c2ccc(Br)cc2)=CC(=O)N1c1ccc(Cl)cc1 | ≤ 15
C=C1C(c2ccccc2F)=CC(=O)N1c1cccc(C)c1 | ≤ 15
C=C1C(c2ccc(Br)cc2)=CC(=O)N1c1ccc(Br)cc1 | ≤ 15
O=C1C=C(c2ccccc2F)CN1 | ≤ 15
C=C1C(c2ccccc2F)=CC(=O)N1c1cccc(Cl)c1 | ≤ 15
O=C1C=C(c2ccc(Br)cc2)CN1 | ≤ 15
C=C1C(c2ccc(Br)cc2)=CC(=O)N1c1ccc(OC)cc1 | ≤ 15
C=C1NC(=O)C=C1c1ccc(CC)cc1 | ≤ 15
C=C1NC(=O)C=C1c1ccc(OC)cc1 | ≤ 15
C=C1NC(=O)C=C1c1ccc(Br)cc1 | ≤ 15
C=C1C(c2ccc(Br)cc2)=CC(=O)N1c1ccsc1 | ≤ 15

System: Pseudomonas aeruginosa
Test: Inhibition of biofilm formation in Pseudomonas aeruginosa PAO1 at 250 uM incubated for 6 hrs by crystal violet staining based method
Assay type: functional
Settings: not given
Summary of the method: as §1

SMILES | inhibition
O=C1C=C(c2ccc(Br)cc2)CN1 | inactive

Same assay, conditions: PAO1, 6 h

SMILES | inhibition at 250 µM [%]
C=C1C(c2ccc(Br)cc2)=CC(=O)N1c1ccc(Cl)cc1 | 43.8
C=C1C(c2ccccc2F)=CC(=O)N1c1cccc(C)c1 | 42
C=C1C(c2ccc(Br)cc2)=CC(=O)N1c1ccc(Br)cc1 | 17
O=C1C=C(c2ccccc2F)CN1 | 10.9
C=C1C(c2ccccc2F)=CC(=O)N1c1cccc(Cl)c1 | 46.9
C=C1C(c2ccc(Br)cc2)=CC(=O)N1c1ccc(OC)cc1 | 54.9
C=C1NC(=O)C=C1c1ccc(CC)cc1 | 38.9
C=C1NC(=O)C=C1c1ccc(OC)cc1 | 38.8
C=C1NC(=O)C=C1c1ccc(Br)cc1 | 62.5
C=C1C(c2ccc(Br)cc2)=CC(=O)N1c1ccsc1 | 87.4
